The source made the active and inactive calls.
How the values were obtained:
[1] = molecular target: Pannexin-1 (Mus musculus) (UniProt Q9JIP4); test: Inhibition of mouse Panx-1 expressed in Xenopus laevis oocytes assessed as inhibition of membrane current cells held at -60 mV and voltage steps to +60 mV in presence of CBX at 50 uM measured by Whole cell voltage clamp assay relative to control; type: cell-based; details: Oocyte
Method in brief: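 Xenopus oocytes expressing Panx-1 were studied by two-electrode voltage clamp (3 M KCl electrodes) under continuous perfusion with OR2 Ringer, pH 7.5. Cells were held at −60 mV, with 5 s steps to +60 mV at 0.1 Hz. Compounds were screened at 50 µM and inhibition expressed as % of membrane current, n = 1–3 oocytes.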

[2] = molecular target: Pannexin-1 (Mus musculus, UniProt Q9JIP4); test: Inhibition of mouse Panx-1 expressed in Xenopus laevis oocytes assessed as inhibition of membrane current cells held at -60 mV and voltage steps to +60 mV in presence of CBX measured by Whole cell voltage clamp assay relative to control; type: cell-based, Oocyte
Sequence of Pannexin-1 (Q9JIP4 whole entry, the tested form may be a part): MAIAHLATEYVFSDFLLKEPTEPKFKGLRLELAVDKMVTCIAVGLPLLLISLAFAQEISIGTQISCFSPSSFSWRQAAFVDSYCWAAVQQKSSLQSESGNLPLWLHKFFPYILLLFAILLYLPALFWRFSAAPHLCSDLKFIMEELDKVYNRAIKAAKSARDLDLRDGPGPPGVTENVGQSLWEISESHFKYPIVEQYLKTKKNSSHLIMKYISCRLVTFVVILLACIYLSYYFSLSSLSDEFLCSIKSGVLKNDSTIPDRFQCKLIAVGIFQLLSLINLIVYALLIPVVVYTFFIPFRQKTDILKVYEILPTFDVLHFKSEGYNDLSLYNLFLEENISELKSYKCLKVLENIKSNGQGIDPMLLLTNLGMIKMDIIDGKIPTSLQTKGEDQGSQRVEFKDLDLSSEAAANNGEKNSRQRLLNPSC
Method in brief: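 Two-electrode voltage clamp of Panx-1-expressing Xenopus oocytes perfused with OR2, pH 7.5. Holding potential −60 mV, with repetitive 5 s steps to +60 mV at 0.1 Hz. Compound was applied at increasing concentrations to build dose–response curves and derive IC50.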

[3] = species on record: Mus musculus; test: Antiallodynic activity in oxaliplatin-induced neuropathy pain CD-1 mouse model assessed as reversal of enhancement of pain threshold at 0.3 nmol, IT measured after 45 mins by cold plate assay; type: functional, organism-based
Method in brief: (§1)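 Male CD-1 mice (22–25 g) given oxaliplatin 2.4 mg kg⁻¹ i.p. in 5% glucose on days 1–2, 5–9 and 12–14. Test agents were dissolved in saline and injected intrathecally (5 µl, L4–L5) at 0.1–1 nmol from day 14. Cold plate held at 4 °C. Latency to first paw lift/lick was recorded every 15 min.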

[4] = species on record: Mus musculus; test: Antiallodynic activity in oxaliplatin-induced neuropathy pain CD-1 mouse model assessed as reversal of enhancement of pain threshold at 1 nmol, IT measured after 60 to 105 mins by cold plate assay; type: functional, organism-based; details: time 60-105 min; method in brief: as §1
[5] = molecular target: T1, P2X purinoceptor 7 (Homo sapiens) (UniProt Q99572); test: Inhibition of human P2X7R expressed in Xenopus laevis oocytes assessed as inhibition of BzATP-induced cell membrane current at 10 uM measured by Whole cell voltage clamp assay relative to control; type: cell-based; details: Oocyte
T1 sequence (whole entry): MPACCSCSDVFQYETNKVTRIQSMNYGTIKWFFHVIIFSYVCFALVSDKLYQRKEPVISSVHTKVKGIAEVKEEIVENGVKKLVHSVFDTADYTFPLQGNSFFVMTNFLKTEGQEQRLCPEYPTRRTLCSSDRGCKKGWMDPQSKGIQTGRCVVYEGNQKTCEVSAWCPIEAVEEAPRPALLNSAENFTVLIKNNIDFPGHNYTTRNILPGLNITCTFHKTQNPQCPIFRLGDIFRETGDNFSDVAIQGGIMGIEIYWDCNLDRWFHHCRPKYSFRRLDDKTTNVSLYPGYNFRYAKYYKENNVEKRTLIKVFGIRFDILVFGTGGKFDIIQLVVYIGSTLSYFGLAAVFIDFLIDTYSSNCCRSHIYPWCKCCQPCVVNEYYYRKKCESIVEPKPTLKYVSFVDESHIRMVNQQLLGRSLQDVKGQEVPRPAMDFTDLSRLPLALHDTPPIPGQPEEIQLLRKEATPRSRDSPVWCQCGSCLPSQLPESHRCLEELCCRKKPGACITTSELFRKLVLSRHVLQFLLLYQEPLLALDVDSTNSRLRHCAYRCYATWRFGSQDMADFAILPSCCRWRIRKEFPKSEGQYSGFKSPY

[6] = molecular target: Gap junction beta-1 protein (Homo sapiens) (UniProt P08034); test: Inhibition of wild type Cx32(E143) (unknown origin) expressed in Xenopus laevis oocytes assessed as at holding potential of -10 mV and stepped in 5 mV test pulses of 5 sec duration at 10 uM measured by Voltage clamp assay relative to control; type: cell-based; details: Oocyte
Sequence of Gap junction beta-1 protein (Homo sapiens) (P08034 whole entry): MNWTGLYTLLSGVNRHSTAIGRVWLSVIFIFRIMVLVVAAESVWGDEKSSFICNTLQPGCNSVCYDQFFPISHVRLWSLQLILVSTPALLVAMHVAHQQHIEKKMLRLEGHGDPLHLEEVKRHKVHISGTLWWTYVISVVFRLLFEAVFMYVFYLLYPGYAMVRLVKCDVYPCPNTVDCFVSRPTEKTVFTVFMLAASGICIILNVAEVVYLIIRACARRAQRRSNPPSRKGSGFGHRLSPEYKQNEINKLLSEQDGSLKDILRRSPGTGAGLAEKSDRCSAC

[7] = test system: Mus musculus; test: Antiallodynic activity in oxaliplatin-induced neuropathy pain IT dosed CD-1 mouse model assessed as reversal of enhancement of pain threshold by measuring minimum effective dose measured 60 to 75 mins by cold plate assay; type: functional, organism-based; details: dose 0.3 nmol, time 60-75 min
Method in brief: (§2)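 Male CD-1 mice (22–25 g) were given oxaliplatin 2.4 mg kg−1 i.p. in 5% glucose on days 1–2, 5–9 and 12–14, with vehicle controls. Behavioural tests were done on day 15. Compounds in saline were injected intrathecally at L4–L5 at 0.1–1 nmol. Mice were placed on a 4 °C cold plate, and latency to the first hind-paw lifting or licking was recorded every 15 min.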

[8] = species on record: Mus musculus; test: Antiallodynic activity in oxaliplatin-induced neuropathy pain CD-1 mouse model assessed as reversal of enhancement of pain threshold at 1 nmol, IT measured after 45 to 90 mins by cold plate assay; type: functional, organism-based; details: time 45-90 min; method in brief: as §2
[9] = species on record: Mus musculus; test: Antiallodynic activity in oxaliplatin-induced neuropathy pain CD-1 mouse model assessed as reversal of enhancement of pain threshold at 0.3 to 1 nmol, IT measured after 80 mins by cold plate assay; type: functional, organism-based; details: dose 0.3-1 nmol; method in brief: as §1

Sequence of Pannexin-1 (Mus musculus) (Q9JIP4 whole entry, the tested form may be a part): as the sequence (Q9JIP4 whole entry, the tested form may be a part) above

SMILES	inhibition [1] [%]	IC50 [2] [µM]	other results
O=C(O)c1cc2cc([N+](=O)[O-])ccc2n1CCCCCc1ccccc1	58		
O=C(O)c1cn(Cc2ccccc2)c2ccc(N(Cc3ccccc3)Cc3ccccc3)cc12	19.5		
O=C(O)c1cc2cc(S(=O)(=O)NCCc3ccccc3)ccc2n1CCc1ccccc1	57.7		
O=C(O)c1cn(CCCCCc2ccccc2)c2ccc([N+](=O)[O-])cc12	32.3		
O=C(O)c1ccc(CNS(=O)(=O)c2ccc3c(c2)cc(C(=O)O)n3Cc2ccc(C(=O)O)cc2)cc1	100	0.8	Activity [3]: Active; Activity [4]: Active; inhibition [5]: 0%; inhibition [6]: 0%
O=C(O)c1ccc(Cn2c(C(=O)O)cc3cc([N+](=O)[O-])ccc32)cc1	61	4.9	
NS(=O)(=O)c1ccc2c(c1)cc(C(=O)O)n2Cc1ccccc1	29.3		inhibition [5]: 15%; inhibition [6]: 15%
O=C(O)c1ccc(CCn2c(C(=O)O)cc3cc([N+](=O)[O-])ccc32)cc1	31.7		
O=C(O)c1ccc(CN(Cc2ccc(C(=O)O)cc2)S(=O)(=O)c2ccc3c(c2)cc(C(=O)O)n3Cc2ccc(C(=O)O)cc2)cc1	79		
CCCN(CCC)S(=O)(=O)c1ccc(C(=O)O)cc1 [PROBENECID]		150	
O=C(O)c1cc2cc(S(=O)(=O)N(CCc3ccccc3)Cc3ccccc3)ccc2n1CCc1ccccc1	37.3		
O=C(O)c1ccc(CCn2cc(C(=O)O)c3cc([N+](=O)[O-])ccc32)cc1	73		
O=C(O)c1cc2cc(S(=O)(=O)N(Cc3ccccc3)Cc3ccccc3)ccc2n1Cc1ccccc1	41		inhibition [5]: 0%; inhibition [6]: 20%
O=C(O)c1cc2cc([N+](=O)[O-])ccc2n1CCCc1ccccc1	65.5	23.1	
O=C(O)c1ccc(Cn2cc(C(=O)O)c3cc([N+](=O)[O-])ccc32)cc1	54		
O=C(O)c1cc2cc([N+](=O)[O-])ccc2n1Cc1ccccc1	51.3		
O=C(O)c1cc2cc(S(=O)(=O)NCc3ccccc3)ccc2n1Cc1ccccc1	42		
O=C(O)c1ccc(Cn2c(C(=O)O)cc3cc(S(=O)(=O)N(Cc4ccccc4)Cc4ccccc4)ccc32)cc1	100	0.25	inhibition [5]: 61.8%; inhibition [6]: 0%
NS(=O)(=O)c1ccc2c(c1)cc(C(=O)O)n2Cc1ccc(C(=O)O)cc1	61.7		
O=C(O)c1cn(Cc2ccccc2)c2ccc([N+](=O)[O-])cc12	65	27.5	
O=C(O)c1cn(CCCc2ccccc2)c2ccc([N+](=O)[O-])cc12	71	12.4	inhibition [5]: 0%; Activity [7]: Active; Activity [8]: Active; inhibition [6]: 0%
O=C(O)c1cn(CCc2ccccc2)c2ccc([N+](=O)[O-])cc12	52.7		
CCN(Cc1cccc(S(=O)(=O)O)c1)c1ccc(C(=C2C=CC(=[N+](CC)Cc3cccc(S(=O)(=O)O)c3)C=C2)c2ccccc2S(=O)(=O)[O-])cc1		0.27	
O=C(O)c1cc2cc([N+](=O)[O-])ccc2n1CCc1ccccc1	56.3		
O=C(O)c1cn(CCCCc2ccccc2)c2ccc([N+](=O)[O-])cc12	65.7		
O=C(O)c1cc2cc(N(Cc3ccccc3)Cc3ccccc3)ccc2n1Cc1ccccc1	0		Activity [9]: inactive
O=C(O)c1cc([N+](=O)[O-])ccc1NCCCc1ccccc1 [5-NITRO-2-PHENYLPROPYLAMINOBENZOIC ACID [NPPB]]		50	
O=C(O)c1cc2cc(S(=O)(=O)N(Cc3ccccc3)Cc3ccccc3)ccc2n1CCc1ccccc1	41.3		
